In ChEMBL document CHEMBL5058577, “EUbOPEN Chemogenomics Library 2 (Multiplex)” (2022):

Test system: Fibroblast
Test: Multiplex assay against human fibroblast
Type: toxicity, cell-based
Outline: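 On a CQ1 microscope at 37°C and 5% CO2, live cells were imaged after compound addition. They had been stained at seeding with Hoechst33342, BioTracker Green Microtubule Cytoskeleton Dye, MitoTracker Red and Annexin V Alexa Fluor 680. CellPathfinder machine-learning gating assigned cells to Hoechst high-intensity objects or normal cells, normal cells to healthy, pyknosed or fragmented nuclei, and pyknosed cells to mitotic or apoptotic. Tubulin, mitochondrial-mass and membrane-permeability phenotypes are per cents of healthy-nucleus cells.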

[1] = 12 h, 1 µM, compound concentration 1 uM, replicate 1
[2] = 12 h, 1 µM, compound concentration 1 uM, replicate 2
[3] = 12 h, 10 µM, compound concentration 10 uM, replicate 1
[4] = 12 h, 10 µM, compound concentration 10 uM, replicate 2
[5] = 24 h, 1 µM, compound concentration 1 uM, replicate 1
[6] = 24 h, 1 µM, compound concentration 1 uM, replicate 2
[7] = 24 h, 10 µM, compound concentration 10 uM, replicate 1
[8] = 24 h, 10 µM, compound concentration 10 uM, replicate 2
[9] = 48 h, 1 µM, compound concentration 1 uM, replicate 1
[10] = 48 h, 1 µM, compound concentration 1 uM, replicate 2
[11] = 48 h, 10 µM, compound concentration 10 uM, replicate 1
[12] = 48 h, 10 µM, compound concentration 10 uM, replicate 2

Compound: COc1cc2nc(N3CCN(C(=O)COc4c(OC)cccc4C(C)C)CC3)nc(N)c2cc1OC.Cl.Cl
- Population Apoptotic (%) [1]: 50%
- Population Fragmented Nuclei (%) [1]: 17%
- Population Healthy Nuclei (%) [1]: 51%
- Population Hoechst High Intensity Objects (%) [1]: 4%
- Population Membrane Permeable-Phenotype (%) [1]: 3%
- Population Mitochondria Different-Phenotype (%) [1]: 6%
- Population Mitotic Cells (%) [1]: 50%
- Population Normal (%) [1]: 95%
- Population Pyknosed Nuclei (%) [1]: 30%
- Population Tubulin-Different-Phenotype (%) [1]: 40%
- Total Cell Count [1]: 123
- Population Apoptotic (%) [2]: 36%
- Population Fragmented Nuclei (%) [2]: 39%
- Population Healthy Nuclei (%) [2]: 42%
- Population Hoechst High Intensity Objects (%) [2]: 9%
- Population Membrane Permeable-Phenotype (%) [2]: 5%
- Population Mitochondria Different-Phenotype (%) [2]: 7%
- Population Mitotic Cells (%) [2]: 63%
- Population Normal (%) [2]: 90%
- Population Pyknosed Nuclei (%) [2]: 18%
- Population Tubulin-Different-Phenotype (%) [2]: 43%
- Total Cell Count [2]: 182
- Population Apoptotic (%) [3]: 33%
- Population Fragmented Nuclei (%) [3]: 13%
- Population Healthy Nuclei (%) [3]: 47%
- Population Hoechst High Intensity Objects (%) [3]: 20%
- Population Membrane Permeable-Phenotype (%) [3]: 0%
- Population Mitochondria Different-Phenotype (%) [3]: 15%
- Population Mitotic Cells (%) [3]: 66%
- Population Normal (%) [3]: 79%
- Population Pyknosed Nuclei (%) [3]: 38%
- Population Tubulin-Different-Phenotype (%) [3]: 63%
- Total Cell Count [3]: 346
- Population Apoptotic (%) [4]: 29%
- Population Fragmented Nuclei (%) [4]: 22%
- Population Healthy Nuclei (%) [4]: 46%
- Population Hoechst High Intensity Objects (%) [4]: 10%
- Population Membrane Permeable-Phenotype (%) [4]: 4%
- Population Mitochondria Different-Phenotype (%) [4]: 8%
- Population Mitotic Cells (%) [4]: 70%
- Population Normal (%) [4]: 89%
- Population Pyknosed Nuclei (%) [4]: 30%
- Population Tubulin-Different-Phenotype (%) [4]: 56%
- Total Cell Count [4]: 283
- Population Apoptotic (%) [5]: 68%
- Population Fragmented Nuclei (%) [5]: 23%
- Population Healthy Nuclei (%) [5]: 58%
- Population Hoechst High Intensity Objects (%) [5]: 3%
- Population Membrane Permeable-Phenotype (%) [5]: 1%
- Population Mitochondria Different-Phenotype (%) [5]: 9%
- Population Mitotic Cells (%) [5]: 31%
- Population Normal (%) [5]: 96%
- Population Pyknosed Nuclei (%) [5]: 17%
- Population Tubulin-Different-Phenotype (%) [5]: 39%
- Total Cell Count [5]: 128
- Population Apoptotic (%) [6]: 57%
- Population Fragmented Nuclei (%) [6]: 40%
- Population Healthy Nuclei (%) [6]: 42%
- Population Hoechst High Intensity Objects (%) [6]: 11%
- Population Membrane Permeable-Phenotype (%) [6]: 5%
- Population Mitochondria Different-Phenotype (%) [6]: 11%
- Population Mitotic Cells (%) [6]: 42%
- Population Normal (%) [6]: 88%
- Population Tubulin-Different-Phenotype (%) [6]: 50%
- Total Cell Count [6]: 180
- Population Apoptotic (%) [7]: 40%
- Population Fragmented Nuclei (%) [7]: 13%
- Population Healthy Nuclei (%) [7]: 45%
- Population Hoechst High Intensity Objects (%) [7]: 39%
- Population Membrane Permeable-Phenotype (%) [7]: 0%
- Population Mitochondria Different-Phenotype (%) [7]: 17%
- Population Mitotic Cells (%) [7]: 60%
- Population Normal (%) [7]: 60%
- Population Pyknosed Nuclei (%) [7]: 41%
- Population Tubulin-Different-Phenotype (%) [7]: 38%
- Total Cell Count [7]: 344
- Population Apoptotic (%) [8]: 33%
- Population Fragmented Nuclei (%) [8]: 25%
- Population Healthy Nuclei (%) [8]: 40%
- Population Hoechst High Intensity Objects (%) [8]: 23%
- Population Membrane Permeable-Phenotype (%) [8]: 4%
- Population Mitochondria Different-Phenotype (%) [8]: 5%
- Population Mitotic Cells (%) [8]: 66%
- Population Normal (%) [8]: 76%
- Population Pyknosed Nuclei (%) [8]: 34%
- Population Tubulin-Different-Phenotype (%) [8]: 47%
- Total Cell Count [8]: 273
- Population Apoptotic (%) [9]: 65%
- Population Fragmented Nuclei (%) [9]: 31%
- Population Healthy Nuclei (%) [9]: 51%
- Population Hoechst High Intensity Objects (%) [9]: 4%
- Population Membrane Permeable-Phenotype (%) [9]: 0%
- Population Mitochondria Different-Phenotype (%) [9]: 11%
- Population Mitotic Cells (%) [9]: 35%
- Population Normal (%) [9]: 96%
- Population Pyknosed Nuclei (%) [9]: 16%
- Population Tubulin-Different-Phenotype (%) [9]: 30%
- Total Cell Count [9]: 125
- Population Apoptotic (%) [10]: 42%
- Population Fragmented Nuclei (%) [10]: 45%
- Population Healthy Nuclei (%) [10]: 43%
- Population Hoechst High Intensity Objects (%) [10]: 10%
- Population Membrane Permeable-Phenotype (%) [10]: 8%
- Population Mitochondria Different-Phenotype (%) [10]: 10%
- Population Mitotic Cells (%) [10]: 57%
- Population Normal (%) [10]: 89%
- Population Pyknosed Nuclei (%) [10]: 11%
- Population Tubulin-Different-Phenotype (%) [10]: 57%
- Total Cell Count [10]: 193
- Population Apoptotic (%) [11]: 45%
- Population Fragmented Nuclei (%) [11]: 12%
- Population Healthy Nuclei (%) [11]: 45%
- Population Hoechst High Intensity Objects (%) [11]: 52%
- Population Membrane Permeable-Phenotype (%) [11]: 2%
- Population Mitochondria Different-Phenotype (%) [11]: 10%
- Population Mitotic Cells (%) [11]: 54%
- Population Normal (%) [11]: 47%
- Population Pyknosed Nuclei (%) [11]: 42%
- Population Tubulin-Different-Phenotype (%) [11]: 42%
- Total Cell Count [11]: 358
- Population Apoptotic (%) [12]: 30%
- Population Fragmented Nuclei (%) [12]: 33%
- Population Healthy Nuclei (%) [12]: 33%
- Population Hoechst High Intensity Objects (%) [12]: 31%
- Population Membrane Permeable-Phenotype (%) [12]: 9%
- Population Mitochondria Different-Phenotype (%) [12]: 0%
- Population Mitotic Cells (%) [12]: 69%
- Population Normal (%) [12]: 68%
- Population Pyknosed Nuclei (%) [12]: 33%
- Population Tubulin-Different-Phenotype (%) [12]: 43%
- Total Cell Count [12]: 311
